ChEMBL document CHEMBL1154279, “Cytotoxic compounds from the stems of Cinnamomum tenuifolium” (J Nat Prod, 2009)

Legend:
DU-145 = test: Cytotoxicity against human DU145 cells after 72 hrs by XTT assay; assay type: functional, cell-based; conditions: DU-145, 24 h, in the assay text read “after 24 hrs” for “after 72 hrs”
LNCaP = test: Cytotoxicity against human LNCAP cells after 72 hrs by XTT assay; assay type: functional, cell-based; conditions: 24 h, in the assay text read “after 24 hrs” for “after 72 hrs”
Outline: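 Prostate cancer cells in RPMI-1640 with 10% FBS, 37 °C, 5% CO2, grown to 70–80% confluence and treated at 0.1–100 µM for 24, 48 and 72 h. XTT labeling for 4 h at 37 °C, absorbance 450 nm (reference 650 nm) against control wells. IC50 derived from the mean of eight wells; taxol and cisplatin served as positive controls.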

How did the IC50 (DU-145) turn out when `CC(C)C1=CC(=O)[C@]2(C)O[C@@]1(O)[C@@H]1[C@H](C)CC[C@@H]12` [ALPINENONE] was run?
The IC50 was 267 µM.

What about the IC50 (LNCaP) of the same molecule?
Its IC50 is 67.1 µM.

Which results are given for `C=C1OC(=O)/C(=C/CCCCCCCCCCCCCCCCCCCCCCCCCC)[C@@H]1O` [ISOTENUIFOLIDE]?
IC50 (DU-145): 84.1 µM; IC50 (LNCaP): 42.7 µM

For `C=C1OC(=O)/C(=C\CCCCCCCCCCCCC)[C@@H]1O` [OBTUSILACTONE A], which IC50 (DU-145) is on record?
The IC50 was 68.4 µM.

What about the IC50 (LNCaP) of the same molecule?
The IC50 was 36.4 µM.

Which IC50 (LNCaP) does the source give for `CC(=O)O[C@H]1C(=O)[C@@]2(C)[C@H]([C@H](OC(=O)c3ccccc3)[C@]3(O)C[C@H](OC(=O)[C@H](O)[C@@H](NC(=O)c4ccccc4)c4ccccc4)C(C)=C1C3(C)C)[C@]1(OC(C)=O)CO[C@@H]1C[C@@H]2O` [PACLITAXEL] here?
Its IC50 is 6.32 µM.
